Assay results collected from several papers.
Target: Carbonic anhydrase 1 (CA1, Homo sapiens, UniProt P00915)
Read-out: enzyme activity
Action: inhibitor

SMILES | assay | Ki [µM]
O=C(OCc1cn(-c2ccc([N+](=O)[O-])cc2)nn1)c1ccc(=O)oc1 | stopped-flow | > 100
Cc1c(Cl)c(=O)oc2cc(OCCCCSC#N)ccc12 | stopped-flow | > 100
C[C@H]1CCC[C@H](C(=O)Nc2nnc(S(N)(=O)=O)s2)C1 (racemic) | stopped-flow | 0.0639
C#CCNC(=O)c1ccc(=O)oc1 | stopped-flow | > 100
CC1CCC(CC(=O)Nc2nnc(S(N)(=O)=O)s2)CC1 (centres unmarked) | stopped-flow | 0.0692
CC[C@H]1OC(=O)[C@H](C)[C@@H](O[C@H]2C[C@@](C)(OC)[C@@H](O)[C@H](C)O2)[C@H](C)[C@@H](O[C@@H]2O[C@H](C)C[C@H](N(C)C)[C@H]2O)[C@](C)(O)C[C@@H](C)CN(C)[C@H](C)[C@@H](O)[C@]1(C)O | – | 10.2
O=C(OCc1cn(-c2ccccc2)nn1)c1ccc(=O)oc1 | stopped-flow | > 100
COc1cc(C)c(/C=C/C(C)=C/C=C/C(C)=C/C(=O)O)c(C)c1C | – | 7.68
NCCCC(=O)Nc1nnc(S(N)(=O)=O)s1 | stopped-flow | 0.155
O=C(OC1CCCCC1)c1ccc(=O)oc1 | stopped-flow | > 100
CC(C)[C@H](N)C(=O)OCCOCn1cnc2c(=O)[nH]c(N)nc21 | – | 8.7
O=C(Oc1ccc(Cl)cc1)c1ccc(=O)oc1 | stopped-flow | > 100
N#CSCCCCOc1ccc2c(-c3ccccc3)cc(=O)oc2c1 | stopped-flow | > 100
Cc1ccccc1CC(=O)Nc1nnc(S(N)(=O)=O)s1 | stopped-flow | 0.0518
Nc1nc2c(ncn2COCCO)c(=O)[nH]1 | – | 7.31
CC(C)(C)CCC(=O)Nc1nnc(S(N)(=O)=O)s1 | stopped-flow | 0.267
CN(C)CCC(c1ccccc1)c1ccccn1 (centres unmarked) | – | 13.9
COc1ccc(OC(=O)c2ccc(=O)oc2)cc1 | stopped-flow | > 100
COc1ccnc(C[S+]([O-])c2nc3ccc(OC(F)F)cc3[nH]2)c1OC (centres unmarked) | – | 7.16
NS(=O)(=O)c1nnc(NC(=O)CN2CC3CCC2CC3)s1 | stopped-flow | 0.144
